The source of these data is PubChem BioAssay.

Activity calls are given as the source filed them.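 The calls were made as follows: active = viability at or below 30% in both replicate assays; inconclusive = viability at or below 30% in just one of the two assays; inactive = the rest.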

A word on the viability: it is a read-out of living cells in per cent, often relative to untreated cells.

This experiment in a line: HUVEC growth inhibition – cell-based, human, primary screen (AID 575).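 Also: 100% = median of untreated cell wells with 0.1% DMSO on each plate.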 The following applies: HUVEC proliferation, CellTiter-Glo luminescence, 72 h; at 10 µM; hits give low values. The gist of the method: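 system = HUVEC primary cells | amount = 1250 cells/well | buffer or medium = supplemented EBM, 2% fetal bovine serum | dosing = single-point 10 µM, DMSO 0.1% final | times = 72 h compound incubation | detection = CTG luminescence | read-out = % viability relative to median vehicle-well signal on each plate | control set = vehicle and MePR control wells | format = collagen-coated 384-well format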
Turning to `CC1CCCCN1CCNC(=O)C1CCN(S(=O)(=O)c2cccc3cccnc23)CC1` (configuration not stated), the viability is 112% (inactive).
The value for `CCCCSc1nc(CCC)cc(=O)[nH]1` was 91.9% (inactive); that for `CC1(C)CC(=O)C2=C(C1)NC(=O)CC2c1ccc(N(CCC#N)CCC#N)cc1` (configuration not stated) was 101% (inactive).
The value for `Cc1cccc(OCC(=O)N2CCN(C(=O)Cc3ccccc3)CC2)c1` was 107% (inactive); that for `O=C1CC(c2cccnc2)c2cc3c(cc2N1)OCO3` (configuration not stated) was 88.7% (inactive).
Take `CCc1nn(CC(=O)NCCCN2CCc3ccccc3C2)c(=O)c2cc3sccc3n12`: the viability was 89.1% (inactive).
`Cc1ccc(-c2nc3cc(NC(=O)C(C)C)ccc3o2)cc1`: the viability was 73.5% (inactive).
Regarding `CC(CC(=O)NC1CCSC1=O)c1ccccc1` (configuration not stated), the viability is 89.2% (inactive).
As to `COc1ccc(C2CC(c3ccc(OC)cc3)n3nc(N)nc3N2)cc1` (configuration not stated), the viability was 88% (inactive).
The value for `COC(=O)COc1cccc(NC(=O)COc2ccccc2)c1` was 90.7% (inactive); that for `COc1ccc(OCCSc2nc3ccccc3n2CC(=O)O)cc1` was 85.4% (inactive).
The result for `Cc1cccnc1-n1c(CCN2C(=O)c3ccccc3C2=O)nc2ccccc2c1=O` reads 89.2% (inactive); that for `CC(=O)N(c1ccc(Br)cc1)C1C=CS(=O)(=O)C1` (configuration not stated), 87.9% (inactive).
The value for `Cc1ccccc1Cn1cc(/C=N/n2cnnc2)c2ccccc21` was 68.7% (inactive); that for `CCOC(=O)N1CCN(c2cc(=O)n(-c3ccccc3Cl)c(=O)[nH]2)CC1` was 100% (inactive); that for `CCCCN(C)Cc1c(O)ccc2c(-c3ccccc3)cc(=O)oc12` was 111% (inactive).
Turning to `CCCCn1c(CN2CCN(c3ccc(F)cc3)CC2)nc2c1c(=O)n(C)c(=O)n2C`, the viability was 66.9% (inactive).
